Nine compounds from ChEMBL document CHEMBL4382271, “Eucalypglobulusals A-J, Formyl-Phloroglucinol-Terpene Meroterpenoids from Eucalyptus globulus Fruits” (J Nat Prod, 2018) can be followed below.

Activity calls are given as the source filed them. The rule behind the calls is not given here.

One test relates to HCT-116. Put plainly: Cytotoxicity against human HCT116 cells by MTT assay. The test is classed as functional, cell-based. For orientation: Tetrazolium assays rely on reduction of a dye to a coloured formazan, in cell work by metabolically active cells.
A further test has as its system CCRF-CEM. Put plainly: Cytotoxicity against human CCRF-CEM cells by MTT assay. The format is functional, cell-based.
In the next test the test system is DU-145. Put plainly: Cytotoxicity against human DU145 cells by MTT assay. The format is functional, cell-based.
The next test deals with Huh-7. Put plainly: Cytotoxicity against human HuH7 cells by MTT assay. The test is classed as functional, cell-based.
The test system of the next test is A549. Put plainly: Cytotoxicity against human A549 cells by MTT assay. The format is functional, cell-based.
For test [1], the target named is T1, DNA topoisomerase I (Bos taurus) (UniProt F1MN93).
T1 sequence (whole entry): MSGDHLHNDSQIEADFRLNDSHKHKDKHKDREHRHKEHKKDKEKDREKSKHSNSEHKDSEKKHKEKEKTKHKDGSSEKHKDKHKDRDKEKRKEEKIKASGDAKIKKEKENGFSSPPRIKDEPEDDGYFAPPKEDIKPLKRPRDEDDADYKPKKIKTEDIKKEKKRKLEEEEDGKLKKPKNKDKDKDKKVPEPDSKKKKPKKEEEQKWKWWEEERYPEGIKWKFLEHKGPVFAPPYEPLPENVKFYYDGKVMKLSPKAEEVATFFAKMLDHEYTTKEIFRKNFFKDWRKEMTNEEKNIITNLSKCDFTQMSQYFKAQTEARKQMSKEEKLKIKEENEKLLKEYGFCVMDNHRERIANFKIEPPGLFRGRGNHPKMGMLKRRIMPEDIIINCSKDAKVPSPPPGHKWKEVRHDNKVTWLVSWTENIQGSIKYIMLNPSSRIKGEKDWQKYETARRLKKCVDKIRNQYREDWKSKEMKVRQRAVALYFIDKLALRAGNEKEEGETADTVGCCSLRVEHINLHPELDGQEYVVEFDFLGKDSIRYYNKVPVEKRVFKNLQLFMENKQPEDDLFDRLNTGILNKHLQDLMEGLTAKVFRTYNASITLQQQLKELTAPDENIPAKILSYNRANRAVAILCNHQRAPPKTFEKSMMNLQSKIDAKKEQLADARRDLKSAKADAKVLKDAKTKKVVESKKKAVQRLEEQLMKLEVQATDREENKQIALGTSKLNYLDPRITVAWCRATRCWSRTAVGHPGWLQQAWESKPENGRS
Put plainly: Inhibition of calf thymus topoisomerase-1-mediated supercoiled pBR322 DNA relaxation at 50 uM after 30 mins by agarose gel electrophoresis assay relative to control. Summed up: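 Top1-mediated plasmid relaxation run at 50 μM test concentration. Camptothecin (CPT) was included as reference inhibitor. Inhibition was expressed as percentage ranges from gel band intensities.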

The target in test [2] is T1, DNA topoisomerase I (Bos taurus). Put plainly: Inhibition of calf thymus topoisomerase-1-mediated supercoiled pBR322 DNA unwinding at 25 uM preincubated with DNA for 10 mins followed by enzyme addition and measured after 30 mins by agarose gel electrophoresis assay. Summed up:
(§1)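 Top1-mediated unwinding assay with ethidium bromide, a DNA intercalator, as positive control. It tests whether compounds unwind DNA by intercalation.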

Test [3] shares this target. Put plainly: Inhibition of calf thymus topoisomerase-1-mediated relaxed pBR322 DNA unwinding at 25 uM preincubated with DNA for 10 mins followed by enzyme addition and measured after 30 mins by agarose gel electrophoresis assay. An outline of the steps:
as §1

Test [4] shares this target. Put plainly: Inhibition of calf thymus topoisomerase-1 assessed as reduction in cleavage complex formation by measuring decrease in nicked form DNA using supercoiled pBR322 DNA as substrate after 30 mins by agarose gel electrophoresis assay.

The IC50 is the concentration at which inhibition is half-maximal. Usually inhibition stands for the percentage by which the read-out fell short of the control.

Consider `C=C(C)[C@@H]1C=C2[C@@H](C)CC[C@@H](Cc3c(O)c(C=O)c(O)c(C(=O)CC(C)C)c3O)[C@]2(C)CC1`, for which the IC50 is 9.6 µM in the test with HCT-116; above 10 µM in the test on CCRF-CEM; above 10 µM with DU-145; above 10 µM with Huh-7; 5.2 µM in the test on A549. For the same compound, the inhibition in test [1] was above 90%.

With `CC[n+]1c(-c2ccccc2)c2cc(N)ccc2c2ccc(N)cc21`, the inhibition entry in test [2] and in test [3] was “Active” throughout.

Consider `COc1cc([C@@H]2c3cc4c(cc3[C@@H](O[C@@H]3O[C@@H]5CO[C@@H](C)O[C@H]5[C@H](O)[C@H]3O)[C@H]3COC(=O)[C@H]23)OCO4)cc(OC)c1O` [ETOPOSIDE], for which the IC50 in the test on HCT-116 is above 10 µM; in the test with CCRF-CEM, 1.1 µM; in the test with DU-145, above 10 µM; with Huh-7, 7.4 µM; with A549, above 10 µM.

As for `CC[C@@]1(O)C(=O)OCc2c1cc1n(c2=O)Cc2cc3ccccc3nc2-1` [CAMPTOTHECIN], the IC50 turned out to be 0.013 µM in the test on HCT-116; 0.002 µM in the test with CCRF-CEM; 0.016 µM with DU-145; 0.0023 µM with Huh-7; 0.04 µM in the test on A549. This compound came in with an inhibition in [1] above 90%.

On to `CC(=O)[C@@]12C=C(C(C)C)CC[C@@]1(C)[C@H]([C@@H](CC(C)C)c1c(O)c(C=O)c(O)c(C=O)c1O)C[C@H]2O`, for which the inhibition result in test [4] was “Dose-dependent effect”. In addition, the inhibition entry in [2] and in [3] was “inactive” in each case.

Turning to `C=C1/C=C/[C@H](C(C)(C)O)C[C@H]2[C@@H](CC(C)C)c3c(O)c(C=O)c(O)c(C=O)c3O[C@]2(C)CCC1`, the IC50 in the test on HCT-116 was above 10 µM; in the test with CCRF-CEM it was 3.3 µM; in the test on DU-145, above 10 µM; in the test with Huh-7 it was above 10 µM; in the test on A549, above 10 µM. The compound also returned an inhibition in [1] of 60 to 89%.

Take `CC(C)CC(=O)c1c(O)c(C=O)c(O)c(C[C@@]2(C)CC[C@@H]3[C@@H]2[C@H]2[C@@H](CC[C@@]3(C)O)C2(C)C)c1O` [EUCALYPTIN A]: the IC50 in the test on HCT-116 was 9.6 µM; in the test on CCRF-CEM, above 10 µM; with DU-145, 8.9 µM; in the test with Huh-7, above 10 µM; in the test on A549 it was 4.9 µM. In test [1], the inhibition was above 90%.

As for `CC(C)CC(=O)c1c(O)c(C=O)c(O)c(C[C@@]2(C)CC[C@H]3C2=C[C@H](C(C)(C)O)CC[C@H]3C)c1O`, the half-inhibitory concentration (IC50) was above 10 µM in the test on HCT-116; 6.9 µM in the test with CCRF-CEM; above 10 µM in the test with DU-145; above 10 µM in the test on Huh-7; 5.3 µM in the test on A549. The same compound came in with an inhibition in test [1] above 90%.

In the case of `CC(C)C[C@@H](c1c(O)c(C=O)c(O)c(C=O)c1O)[C@@]1(C)CC[C@@H]2[C@@H]1[C@H]1[C@@H](CC[C@@]2(C)O)C1(C)C`, the inhibition entry in test [2] and in [3] was “inactive” throughout.
